# Shown are actives, neighbours in structure and some others; about 4% of the full set was active somewhere.
# ABHD5 PLIN5 PPI – ABHD5-PLIN5 interaction inhibitors, primary screen, cell lysate, split luciferase complementation, luminescence | Perilipin-5 (Homo sapiens) + 1-acylglycerol-3-phosphate O-acyltransferase ABHD5 (Homo … | Split G. princeps luciferase complementation, 4 h | inhibition, % at 4 µM | hit rate 0.78% among 360,000;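 active = inhibition above the mean inhibition across every tested compound plus 3 SD, cut at about 22% in these data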;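 note: 0% = DMSO only wells and the 100% control is not disclosed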
# Mdm2-MdmX inh – inhibitors of human Mdm2-MdmX association, primary screen, cell-based, luminescence, split luciferase, SaOS-2, uHTS | Protein Mdm4 (Homo sapiens) + E3 ubiquitin-protein ligase Mdm2 (Homo sapiens), … | SaOS-2 split-luciferase Mdm2/MdmX complementation | inhibition, % at 8 µM | hit rate 3% among 330,000;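 active = inhibition of at least 50% at 8 µM in the primary screen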
# Target sequence (O15151 whole entry, looked up): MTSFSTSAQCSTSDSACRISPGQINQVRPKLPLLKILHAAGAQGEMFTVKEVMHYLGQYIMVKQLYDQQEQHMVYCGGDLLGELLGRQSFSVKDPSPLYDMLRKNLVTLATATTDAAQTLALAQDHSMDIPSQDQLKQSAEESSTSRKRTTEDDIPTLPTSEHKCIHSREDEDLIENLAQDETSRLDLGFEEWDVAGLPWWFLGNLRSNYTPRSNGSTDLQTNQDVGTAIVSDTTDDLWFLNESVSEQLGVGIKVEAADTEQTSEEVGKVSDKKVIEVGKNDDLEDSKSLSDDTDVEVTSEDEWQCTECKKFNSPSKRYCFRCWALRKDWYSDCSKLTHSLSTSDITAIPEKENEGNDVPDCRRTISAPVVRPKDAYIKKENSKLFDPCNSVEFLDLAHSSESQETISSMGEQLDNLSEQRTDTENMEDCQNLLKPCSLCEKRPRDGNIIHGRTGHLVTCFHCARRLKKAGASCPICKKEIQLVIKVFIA
# Target sequence (Q00987 whole entry, looked up): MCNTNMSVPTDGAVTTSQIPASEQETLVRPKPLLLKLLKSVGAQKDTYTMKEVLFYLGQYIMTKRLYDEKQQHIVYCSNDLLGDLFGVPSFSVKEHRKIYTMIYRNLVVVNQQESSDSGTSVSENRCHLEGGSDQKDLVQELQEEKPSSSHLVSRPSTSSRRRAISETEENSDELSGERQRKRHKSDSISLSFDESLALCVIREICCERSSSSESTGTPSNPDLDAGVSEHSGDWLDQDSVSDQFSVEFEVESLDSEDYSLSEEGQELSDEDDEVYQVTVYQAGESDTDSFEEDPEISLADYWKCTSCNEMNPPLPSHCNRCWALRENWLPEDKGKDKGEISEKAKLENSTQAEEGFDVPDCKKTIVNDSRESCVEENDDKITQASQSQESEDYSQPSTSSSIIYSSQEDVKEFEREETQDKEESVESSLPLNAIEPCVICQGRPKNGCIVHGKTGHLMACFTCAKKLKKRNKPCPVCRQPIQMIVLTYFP
# CHOP UPR activ – activators of apoptotic CHOP UPR arm, primary screen, cell-based, CHO-CHOP luciferase reporter, luminescence, uHTS. UPR activation; percent of tunicamycin response over DMSO baseline. activation, % at 10 µM. hit rate 0.34% among 330,000. AID 449763, 2010;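 active = at 10 µM dose, activation of 40% or more, normalized to positive control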;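 note: 100% = tunicamycin at 10 µg/mL and 0% = DMSO alone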
#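 Dosing – one dose, 10 µM in 0.5% DMSO · System – CHO-CHOP cells, stable luciferase reporter of PERK-eIF2a-CHOP signalling · Input – 500 cells/well · Control set – tunicamycin 10 µg/mL final as positive, DMSO-only wells as negative · Timing – 6 h compound treatment, 37 °C · Measure – % activation vs tunicamycin · Technique – luminescence read with Steady-Glo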
# UPR XBP1 act – activators of adaptive XBP1 UPR arm, primary screen, cell-based, CHO-XBP1 luciferase reporter, luminescence, uHTS; hit rate 0.33% among 330,000; IRE1-XBP1 UPR activation; percent of tunicamycin response, DMSO as zero; activation, % at 20 µM;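 active = versus positive control, 20 µM dose yields 30% or more activation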;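 note: 100% = tunicamycin at 10 µg/mL and 0% = DMSO only wells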
#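 incubation = overnight seeding at 37 °C, 6 h compound treatment at 37 °C | assay system = CHO-XBP1 cells stably carrying IRE1-XBP1-driven luciferase reporter | input = 1000 cells per well | detection = luciferase luminescence | dosing = single point, 20 µM final compound, 1% DMSO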
# Granule exo inh – LAMP-1 surface exposure blockers, TALL-104 cells – cell-based, flow cytometry, MLPCN library, primary screen. inhibition, % at 10 µM. AID 651702, 2012. hit rate 0.66% among 360,000. TALL-104 LAMP-1 surface exposure; cells stimulated with thapsigargin and PMA;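 active = inhibition above about 55%, limit read from the data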
# UPR CHOP confirm – activators of apoptotic CHOP UPR arm, confirmation, cell-based, CHO-CHOP luciferase reporter, single concentration; hit rate 64% among 1,000; shares compounds with CHOP UPR activ; CHO-CHOP cells, CHOP-luciferase reporter luminescence; percent of tunicamycin response, DMSO as zero; activation, % at 10 µM; in the data active = activation above about 33%;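 note: 0% = DMSO wells and 100% = tunicamycin 10 µg/mL wells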
# * = called active by the depositor; / = not tested or not shown; ! = repeats disagree.
SMILES,ABHD5 PLIN5 PPI,Mdm2-MdmX inh,CHOP UPR activ,UPR XBP1 act,Granule exo inh,others
O=C(OCn1nnc2ccccc2c1=O)C12CC3CC(CC(O)(C3)C1)C2,9,-16,-1,1,4,
C#CCOCCOCCOCCNc1nc(N2CCN(C(=O)CCCCCCCCCCNC(=O)[C@H]([C@@H](C)CC)n3cc(CCCCN=C(N)N)nn3)CC2)nc(N2CCN(C(=O)CCCCCCCCCCNC(=O)[C@@H]([C@H](C)O)n3cc(C)nn3)CC2)n1,56*,11,1,-2,-2,
O=c1oc(-c2ccc(O)c(O)c2)cc2cccc(O)c12,-1,-27,54*,19,-3,UPR CHOP confirm=9
Cc1cc(NC(=O)CSc2nc(-c3ccc(Cl)cc3)cs2)no1,5,-5,-1,2,-2,
CC1CCN(CCOc2cccc(Br)c2)CC1,3,-4,-1,-1,8,
COc1cc(S(=O)(=O)N2CCC(c3nc4ccccc4s3)CC2)ccc1S(=O)(=O)N1CC(C)CC(C)C1 (centres undefined),3,-1,209*,7,-1,UPR CHOP confirm=-2
Cc1cc(N/N=C/c2ccc(N(C)C)cc2)c2ccccc2n1,-1,5,1,-2,14,
COc1ccc(CN(Cc2ccc(OC)cc2)S(=O)(=O)c2ccc(-n3cnnn3)c(C)c2)cc1,7,12,-1,-3,-6,
Cc1ccc2c(c1)c(N=Nc1ccc([N+](=O)[O-])cc1)c(O)n2C,-10,19,73*,99*,1,UPR CHOP confirm=3
COC(=O)c1sccc1NC(=O)/C=C/c1c(Cl)cccc1Cl,-3,12,6,3,-5,
CCOC(=O)C(=C1Nc2ccccc2N1)n1c(-c2ccco2)nc2ccccc21,-4,/,/,/,98*,
Cc1ccccc1Oc1nc(-c2ccccn2)nc2ccccc12,6,34,49*,18,-3,UPR CHOP confirm=8
CS(=O)(=O)c1cc([N+](=O)[O-])c(Sc2nc3ccccc3[nH]2)c([N+](=O)[O-])c1,48*,2,-6,-5,8,
Cc1ccc(C)c(Cn2nnc3c(=O)[nH]c(C4CCCN(C(=O)C5CCCCC5)C4)nc32)c1 (centres undefined),3,17,1,-2,4,
Cc1nn(Cc2ccccc2)c(C)c1NC(=O)c1cc(-c2ccc3c(c2)OCO3)on1,-2,28,1,1,1,
Cc1cc(C)cc(OCC(O)CN2CCN(C(=O)c3ccco3)CC2)c1 (centres undefined),-3,1,0,-3,-11,
c1ccc(SSc2ccccn2)nc1,35*,27,-1,-2,53,
COc1ccccc1C(=O)NCCC(=O)N1CC=C(c2ccccc2)CC1,24*,7,0,-1,1,
Oc1ccc(/C=N/N(c2ccccc2)c2ccccc2)cc1O,-8,0,107*,9,-2,UPR CHOP confirm=33*
O=C(O)CSc1nc2ccccc2n1-c1ccccc1,3,-1,-2,1,3,
CC(C)C(=O)OC/C(O)=C(\C#N)c1nc2ccccc2[nH]1,3,13,0,0,-1,
CC1(C)CC(=O)C(=Cc2cn(-c3ccccc3)nc2-c2ccccc2)C(=O)C1,1,19,89*,16,56*,UPR CHOP confirm=184*
CN1CCc2c(n(CC(O)CN(CCO)CCO)c3ccccc23)C1=O (centres undefined),-5,8,2,0,-1,
COc1ccc(NC(=S)Nc2cc(S(=O)(=O)N3CCCCC3)ccc2OC)cc1,/,5,4,0,/,
N#CC(C#N)=C1C=CC=CN1/C(=C\c1ccccc1Cl)C(=O)c1ccccc1,19,/,/,/,68*,
SMILES,ABHD5 PLIN5 PPI,Mdm2-MdmX inh,CHOP UPR activ,UPR XBP1 act,Granule exo inh,others
CCC(C)Sc1cccc(-c2nc3cc(C)ccn3c2NC2CCCCC2)c1 (centres undefined),8,28,1,0,57*!,
CC1=CC(=O)C(C(C)C)=C/C1=N/OC(=O)c1cccc([N+](=O)[O-])c1,1,29,73*,-7,6,UPR CHOP confirm=48*
CC(C)N1CSC(=S)N(Cc2ccccc2)C1,7,27,75*,1,-1,UPR CHOP confirm=94*
COc1ccc(NC(=O)c2cc(-c3sc(NC(=O)c4ccccc4)nc3C)n(CCO)n2)cc1,3,/,/,/,1,
CC(C)c1ccc(C(=O)Nc2nnc(S(=O)(=O)N3CCOCC3)s2)cc1,-7,3,5,5,1,
COc1ccc(C(=O)Nn2c(C)nc3ccccc3c2=O)cc1OC,0,-20,-1,-1,0,
CCN(CC)CCC(=O)Nc1cccc2c1C(=O)c1ccccc1C2=O,1,46,-1,-3,56*,
Cc1ccc(-c2nn(-c3ccccc3)cc2C=C2C(=O)CC(C)(C)CC2=O)cc1,1,2,48*,13,52,UPR CHOP confirm=206*
Cc1ccc(C)c(NC(=S)NC(NC(=O)OCc2ccccc2)C(Cl)(Cl)Cl)c1 (centres undefined),-8,-5,4,-2,0,
Cc1ccc(C2=NCCn3c2c2ccc([N+](=O)[O-])cc2[n+]3[O-])cc1,-6,25,-2,0,-2,
Cc1ccc2nc(C)cc(Nc3ccc([N+](=O)[O-])cc3)c2c1,3,/,/,/,83*,
O=C(CCC(=O)Nc1ccc(Cl)cc1Cl)N/N=C/c1ccc([N+](=O)[O-])o1,-2,8,193*,8,8,UPR CHOP confirm=107*
CCCCn1c(/C=N/Nc2nc3ccccc3[nH]2)nc2ccccc21,-2,47,113*,28,6,UPR CHOP confirm=294*
COc1cc(NC(=O)CNc2cccc(S(=O)(=O)N3CCOCC3)c2)cc(OC)c1,-5,7,41*,4,1,UPR CHOP confirm=-2
O=C(c1ccco1)N1CCc2[nH]nc(-c3ccc(Cl)cc3)c2C1,7,19,3,6,16,

# High-throughput results as filed in PubChem BioAssay.
